Measurements: ChEMBL document CHEMBL1629486, “Antimicrobial, antitumor and 5α-reductase inhibitor activities of some hydrazonoyl substituted pyrimidinones” (Eur J Med Chem, 2010)

Tests used:
Rattus norvegicus [1] = species: Rattus norvegicus; test: Acute toxicity in albino rat; format: organism-based; settings: in vivo
Summary of the method: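 Male albino rats received injections of increasing doses. LD50 and LD90, the doses killing 50% and 90% of the animals, were calculated by the Austen and Brocklehurst method.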

Bacillus subtilis = test: Antimicrobial activity against Bacillus subtilis at 1 to 5 ug/ml by agar well diffusion method; format: functional
Summary of the method: (§1)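 Agar well diffusion against bacteria and fungi. Inhibition zone is scored beyond the control: ++ 0.6–1.0 cm, + 0.1–0.5 cm, 0 no inhibition.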

Aspergillus fumigatus = test: Antimicrobial activity against Aspergillus fumigatus at 1 to 5 ug/ml by agar well diffusion method; format: functional; summary of the method: as §1
Candida albicans = test: Antimicrobial activity against Candida albicans at 1 to 5 ug/ml by agar well diffusion method; format: functional; summary of the method: as §1
Pseudomonas aeruginosa = test: Antimicrobial activity against Pseudomonas aeruginosa at 1 to 5 ug/ml by agar well diffusion method; format: functional; summary of the method: as §1
Rattus norvegicus [2] = test: Effect on circulating testosterone and dihydrotestosterone level in sc dosed Sprague-Dawley rat by radioimmunoassay relative to anastrozole; format: functional
Summary of the method: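 Serum testosterone and DHT were measured by RIA in ether extracts of serum (0.5 mL serum, 2 mL diethyl ether, 60 s shaking), without chromatography, in rats dosed at several levels. Relative potency is the ED50 of anastrozole divided by the ED50 of the test agent, where ED50 is the dose giving 50% of the pharmacological response.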

Staphylococcus aureus = test: Antimicrobial activity against Staphylococcus aureus at 1 to 5 ug/ml by agar well diffusion method; format: functional; summary of the method: as §1
Escherichia coli = test: Antimicrobial activity against Escherichia coli at 1 to 5 ug/ml by agar well diffusion method; format: functional; summary of the method: as §1
[3] = tested on: Syncephalastrum racemosum; test: Antimicrobial activity against Syncephalastrum racemosum at 1 to 5 ug/ml by agar well diffusion method; format: functional; summary of the method: as §1
Rattus norvegicus [4] = test: Effect on circulating testosterone and dihydrotestosterone level in sc dosed Sprague-Dawley rat by radioimmunoassay; format: functional
Summary of the method: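 Rats were given a range of doses of the 5α-reductase inhibitors. Serum testosterone and DHT were measured by radioimmunoassay with specific antisera, without prior chromatography. Serum (0.5 mL) was extracted with 2 mL peroxide-free diethyl ether by shaking for 60 s. Levels were compared with vehicle-treated controls, and ED50 was derived.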

Penicillium italicum = test: Antimicrobial activity against Penicillium italicum at 1 to 5 ug/ml by agar well diffusion method; format: functional; summary of the method: as §1

| SMILES | LD50 (Rattus norvegicus [1]) | LD90 (Rattus norvegicus [1]) | diameter of the inhibition zone (DIZ) (Bacillus subtilis) | diameter of the inhibition zone (DIZ) (Aspergillus fumigatus) | diameter of the inhibition zone (DIZ) (Candida albicans) | diameter of the inhibition zone (DIZ) (Pseudomonas aeruginosa) | Ratio ED50 (Rattus norvegicus [2]) | diameter of the inhibition zone (DIZ) (Staphylococcus aureus) | diameter of the inhibition zone (DIZ) (Escherichia coli) | diameter of the inhibition zone (DIZ) [3] | ED50 (Rattus norvegicus [4]) | diameter of the inhibition zone (DIZ) (Penicillium italicum) |
| --- | --- | --- | --- | --- | --- | --- | --- | --- | --- | --- | --- | --- |
| Cc1cccc(N/N=C(\C(=O)c2ccc(Cl)cc2)c2nc(C)cc(=O)[nH]2)c1 | 2.555 mg/kg | 3.98654 mg/kg | 0 cm | 0 cm | 0 cm | 0 cm | 6.264 | 0 cm | 0 cm | 0 cm | 0.000174 mg/kg | 0 cm |
| Cc1cc(=O)[nH]c(/C(=N/Nc2cccc([N+](=O)[O-])c2)C(=O)c2ccc(Cl)cc2)n1 | 2.55348 mg/kg | 3.30012 mg/kg | 0.1 cm | 0 cm | 0 cm | 0 cm | 5.798 | 0.6 cm | 0.1 cm | 0 cm | 0.000188 mg/kg | 0 cm |
| Cc1cc(=O)[nH]c(/C(=N/Nc2ccc([N+](=O)[O-])cc2)C(=O)c2ccc(Cl)cc2)n1 | 2.34523 mg/kg | 3.29098 mg/kg | 0 cm | 0 cm | 0 cm | 0 cm | 2.28 | 0.6 cm | 0.1 cm | 0 cm | 0.000478 mg/kg | 0 cm |
| COc1ccc(N/N=C(\C(=O)c2ccc(Cl)cc2)c2nc(C)cc(=O)[nH]2)cc1 |  |  | 0 cm | 0 cm | 0 cm | 0 cm |  | 0 cm | 0 cm | 0 cm |  | 0 cm |
| Cc1cc(=O)[nH]c(/C(=N/Nc2ccc(Cl)cc2)C(=O)c2ccc(Cl)cc2)n1 | 2.34537 mg/kg | 3.12376 mg/kg | 0 cm | 0 cm | 0 cm | 0 cm | 1.784 | 0 cm | 0 cm | 0 cm | 0.000611 mg/kg | 0 cm |
| CCOC(=O)c1ccc(N/N=C(\C(=O)c2ccc(Cl)cc2)c2nc(C)cc(=O)[nH]2)cc1 | 2.34133 mg/kg | 3.21717 mg/kg | 0 cm | 0 cm | 0 cm | 0 cm | 5.505 | 0 cm | 0 cm | 0 cm | 0.000198 mg/kg | 0 cm |
| CN(C/C=C/C#CC(C)(C)C)Cc1cccc2ccccc12 [TERBINAFINE] |  |  |  | 1.1 cm | 0.6 cm |  |  |  |  | 1.1 cm |  | 1.1 cm |
| Cc1cc(=O)[nH]c(/C(=N/Nc2cccc(Cl)c2)C(=O)c2ccc(Cl)cc2)n1 | 2.13345 mg/kg | 2.98032 mg/kg | 0 cm | 0 cm | 0 cm | 0 cm | 1.844 | 0 cm | 0.1 cm | 0 cm | 0.000591 mg/kg | 0 cm |
| O=C(N[C@H](CO)[C@H](O)c1ccc([N+](=O)[O-])cc1)C(Cl)Cl [CHLORAMPHENICOL] |  |  | 1.1 cm |  |  | 1.1 cm |  | 0.6 cm | 0.6 cm |  |  |  |
| CC(C)(C#N)c1cc(Cn2cncn2)cc(C(C)(C)C#N)c1 [ANASTROZOLE] |  |  |  |  |  |  | 1 |  |  |  |  |  |
